Measured values published in ChEMBL document CHEMBL5500359, “Identification of a new bisindolinone arresting IGROV1 cells proliferation” (Eur J Med Chem, 2024).

Key:
[1] = test system: Melanoma cell line; assay: […] against human Melanoma cells incubated for 48 hrs by SRB assay; assay type: functional; conditions: read-out: LC50 (the source's name)
Method in brief: (§1)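 NCI DTP five-concentration screen. Cells were seeded at 5 × 10³–4 × 10⁴ cells/well, depending on the line. Compounds were diluted in fresh medium and added at scalar concentrations over 0–1000 µM or 0–100 µM. After 48 h the cells were fixed in situ, stained with sulforhodamine B, and optical density was read. GI50, TGI and LC50 were derived by NCI procedures, and the panel mean is the mean graph midpoint.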

[2] = test system: Melanoma cell line; assay: Cell growth inhibition of human Melanoma cells incubated for 48 hrs by SRB assay; assay type: functional
Method in brief: (§2)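 NCI-60 five-concentration screen: lines seeded 5×10^3–4×10^4 cells/well depending on line; compound diluted in fresh medium at scalar concentrations 0–100 or 0–1000 μM; 48 h exposure, in situ fixation, sulforhodamine B protein staining, optical density read; GI50, TGI and LC50 per NCI procedures; panel mean = mean graph midpoint.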

[3] = test system: Prostatic carcinoma cell; assay: Cell growth inhibition of human Prostate carcinoma cells incubated for 48 hrs by SRB assay; assay type: functional; method in brief: as §2
[4] = test system: Ovarian cancer cell line; assay: Cytotoxicity against human Ovarian cancer cells incubated for 48 hrs by SRB assay; assay type: functional; method in brief: as §2
[5] = test system: Renal cancer cell line; assay: Cell growth inhibition of human Renal cancer cells incubated for 48 hrs by SRB assay; assay type: functional; method in brief: as §2
[6] = test system: Colon carcinoma cell; assay: Cytotoxicity against human Colon carcinoma cells incubated for 48 hrs by SRB assay; assay type: functional; method in brief: as §2
[7] = test system: Panel NCI-60 (60 carcinoma cell lines); assay: Cell growth inhibition of human Panel NCI-60 (60 carcinoma cell lines) incubated for 48 hrs by SRB assay; assay type: functional; method in brief: as §2
[8] = test system: Renal cancer cell line; assay: Cytostatic activity against human Renal cancer cells incubated for 48 hrs by SRB assay; assay type: functional; method in brief: as §2
[9] = Cytostatic activity against human Leukemia cancer cells incubated for 48 hrs by SRB assay; assay type: functional, Leukemia cell; method in brief: as §2
[10] = test system: Breast cancer cell line; assay: Cytostatic activity against human Breast cancer cells incubated for 48 hrs by SRB assay; assay type: functional; method in brief: as §2
[11] = test system: Breast cancer cell line; assay: Cell growth inhibition of human Breast cancer cells incubated for 48 hrs by SRB assay; assay type: functional; conditions: read-out: LC50 (the source's name); method in brief: as §1
[12] = test system: Breast cancer cell line; assay: Cytotoxicity against human Breast cancer cells incubated for 48 hrs by SRB assay; assay type: functional; method in brief: as §2
[13] = test system: CNS carcinoma cell; assay: Cell growth inhibition of human CNS carcinoma cells incubated for 48 hrs by SRB assay; assay type: functional; method in brief: as §2
[14] = test system: Ovarian cancer cell line; assay: Cytostatic activity against human Ovarian cancer cells incubated for 48 hrs by SRB assay; assay type: functional; method in brief: as §2
[15] = Cytotoxicity against human Leukemia cancer cells incubated for 48 hrs by SRB assay; assay type: functional; conditions: Leukemia cell, read-out: LC50 (the source's name); method in brief: as §1
[16] = test system: NSCLC; assay: Cell growth inhibition of human NSCLC cells incubated for 48 hrs by SRB assay; assay type: functional; method in brief: as §2
[17] = Cell growth inhibition of human Leukemia cancer cells incubated for 48 hrs by SRB assay; assay type: functional; method in brief: as §2
[18] = test system: CNS carcinoma cell; assay: Cytostatic activity against human CNS carcinoma cells incubated for 48 hrs by SRB assay; assay type: functional; method in brief: as §2
[19] = test system: Colon carcinoma cell; assay: Cytostatic activity against human Colon carcinoma cells incubated for 48 hrs by SRB assay; assay type: functional; method in brief: as §2
[20] = test system: Panel NCI-60 (60 carcinoma cell lines); assay: Cytostatic activity against human Panel NCI-60 (60 carcinoma cell lines) incubated for 48 hrs by SRB assay; assay type: functional; method in brief: as §2

SMILES | CC50 [1] | GI [2] | GI [3] | GI [4] | GI50 [5] | GI [6] | GI50 [7] | GI [8] | GI [9] | TGI [10] | CC50 [11] | GI [12] | GI50 [13] | TGI [14] | CC50 [15] | GI [16] | GI50 [17] | GI [18] | TGI [19] | GI [20]
O=C1Nc2cc(Cl)ccc2/C1=C\c1cccc(/C=C2/C(=O)Nc3cc(Cl)ccc32)c1 | 5.25 µM | 2.19 µM | 2.14 µM | 44.67 µM | 3.09 µM | 11.22 µM | 2570 nM | 8.51 µM | 11.22 µM | 6.92 µM | 2450 nM | 37.15 µM | 2290 nM | 8.91 µM | 100 µM | 3.39 µM | 2400 nM | 5.89 µM | 4.68 µM | 7.59 µM
CC(C)(C)c1cc(/C=C2/C(=O)Nc3ccc(F)cc32)c(O)c(/C=C2/C(=O)Nc3ccc(F)cc32)c1 | 9.77 µM | 3.02 µM | 3.89 µM | 47.86 µM | 4.68 µM | 42.66 µM | 3800 nM | 14.13 µM | 12.02 µM | 19.5 µM | 3800 nM | 46.77 µM | 2950 nM | 15.8 µM | 60.3 µM | 4.17 µM | 3090 nM | 12.02 µM | 14.8 µM | 13.8 µM
COc1cc2c(c(OC)c1OC)C(=Cc1cc(C(C)(C)C)cc(/C=C3\C(=O)Nc4cc(OC)c(OC)c(OC)c43)c1O)C(=O)N2 | 3.63 µM | 1.82 µM | 1.91 µM | 25.12 µM | 2.19 µM | 8.13 µM | 1950 nM | 4.9 µM | 6.03 µM | 4.9 µM | 1860 nM | 50.12 µM | 1620 nM | 5.13 µM | 60.3 µM | 1.95 µM | 2190 nM | 3.31 µM | 3.89 µM | 4.37 µM
